Data set [1] deals with Rattus norvegicus. Kind of data set: Gastroprotective activity on stress-induced ulcers in male Wistar rats at 12.5 mg/kg upon intraperitoneal administration. The format is functional. The method in brief:
(§1)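 Rats (160-180 g) fasted 24 h, given test compound ip in physiological saline; saline-only controls. After 1 h, restrained in net cage and immersed to xiphisternum in 21 °C water bath for 6 h, then killed and stomachs opened along greater curvature. Hemorrhagic ulceration scored 0-3; % protection = 100 − (treated total rating/saline rating)×100. Five rats per dose.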

For data set [2], the system named is Rattus norvegicus. Kind of data set: Gastroprotective activity on stress-induced ulcers in male Wistar rats at 25 mg/kg upon intraperitoneal administration. It counts as functional. In a few lines: as §1
The test system of data set [3] is Rattus norvegicus. Nature of the data set: Gastroprotective activity on stress-induced ulcers in male Wistar rats at 50 mg/kg upon intraperitoneal administration. It counts as functional. In a few lines: as §1
In data set [4] the test system is Rattus norvegicus. Kind of data set: Gastroprotective activity on stress-induced ulcers in male Wistar rats at 6.25 mg/kg upon intraperitoneal administration. It counts as functional. In a few lines: as §1
Data set [5] can be described thus: Lethal dose in mice upon intraperitoneal administration;Value ranges from(131.6-243.4). Conditions: mouse, in vivo, ip. It counts as toxicity, organism-based.
The nature of data set [6]: Lethal dose in mice upon intraperitoneal administration;Value ranges from(5-9.8). The format is toxicity, organism-based. As to conditions: mouse, in vivo, ip.
Data set [7] deals with Rattus norvegicus. Kind of data set: Gastroprotective activity on stress-induced ulcers in male Wistar rats at 6.25 mg/kg upon intraperitoneal administration;the minimum effective dose = 125 ug/kg (protection 66%). It counts as functional. In a few lines:
(§2)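 Male Wistar rats (160-180 g), food-deprived 24 h, given compound ip in physiological saline; saline-only controls. After 1 h, restrained in net cage and immersed to xiphisternum in 21 °C water for 6 h. Stomachs removed and opened along greater curvature, hemorrhagic ulceration scored 0-3. % protection = 100 − (treated total rating / saline rating)×100. Five rats per dose.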

Data set [8] deals with Rattus norvegicus. Nature of the data set: Gastroprotective activity on stress-induced ulcers in male Wistar rats at the specified ip dose of 12.5 mg/kg. It counts as functional. Conditions: route intraperitoneal. In a few lines: as §2

As for `NC(CC(=O)O)C(O)C(O)C(=O)[O-].[Na+]` (centres undefined), the Protection in data set [1] came to 0%; in data set [2], 23%; in data set [3], 43%.

As for `CC(=O)NC1CC(=O)OC1C(OC(C)=O)C(=O)NC(CC(C)C)C1Cc2cccc(OC(C)=O)c2C(=O)O1` (centres undefined), the figures for the Protection in data set [1], in data set [2] and in data set [3] were 0%, 0% and 16%, respectively.

Consider `CC(=O)NC1CC(=O)OC1C(OC(C)=O)C(=O)NC(CC(C)C)C1Cc2cccc(O)c2C(=O)O1` (centres undefined), for which the Protection in data set [1] is 0%; in data set [2], 16%; in data set [3], 16%.

Consider `CC(C)CC(NC(=O)C(O)C(O)C(N)CC(=O)O)C(O)Cc1cccc(O)c1C(=O)[O-].[Na+]` (centres undefined), for which the Protection in data set [1] was found to be 16%; in data set [2] it was 50%; in data set [3], 50%.

`COc1cccc2c1C(=O)OC(C(CC(C)C)NC(=O)C(O)C(O)C(N)CC(=O)O)C2` (centres undefined): the Protection in data set [1] stood at 66%; in data set [2], 83%; in data set [3], 83%; in data set [4], 50%.

For the molecule `CC(=O)NC1CC(=O)OC1C(O)C(=O)NC(CC(C)C)C1Cc2cccc(O)c2C(=O)O1` (centres undefined), the Protection in data set [1] was 16%; in data set [2], 33%; in data set [3], 66%.

In data set [5], `CC(C)C[C@H](NC(=O)[C@@H](O)[C@@H](O)[C@@H](N)CC(=O)O)[C@@H]1Cc2cccc(O)c2C(=O)O1` had an LD50 of 179 mg/kg. Besides, the Protection is 76% in data set [1], 100% in data set [2], 100% in data set [3] and 56% in data set [4].

In the case of `CC(C)CC(NC(=O)C(O)C1OC(=O)CC1N)C1Cc2cccc(O)c2C(=O)O1` (centres undefined), the Protection came out at 76% in data set [1], 76% in data set [2], 83% in data set [3] and 17% in data set [4].

Regarding `CC(C)CC(NC(=O)C(O)C1C=CC(=O)O1)C1Cc2cccc(O)c2C(=O)O1` (centres undefined), the Protection in data set [1] is reported as 0%; in data set [2], 16%; in data set [3] it was 33%.

Take `CC(C)CC(N)C1Cc2cccc(O)c2C(=O)O1.Cl` (centres undefined): the Protection stood at 16% in data set [1], 33% in data set [2] and 33% in data set [3].

In data set [6], `CC(C)CC(NC(=O)C(O)C(O)C(N)CC(N)=O)C1Cc2cccc(O)c2C(=O)O1.Cl` (centres undefined) showed an LD50 of 7 mg/kg. For the same molecule, the Protection in data set [2], in data set [3], in data set [7] and in data set [8] was 100% each time.

(Values after ChEMBL document CHEMBL1122320, “1H-2-benzopyran-1-one derivatives, microbial products with pharmacological activity. Relationship between structure and activity in 6-[[1(S)-(3(S),4- dihydro-8-hydroxy-1-oxo-1H-2-benzopyran-3-yl)-3-methylbutyl]-amino]-4(S), 5(S)-dihydroxy-6-oxo-3(S)-ammoniohexanoate” (J Med Chem, 1983).)
